Measurements: ChEMBL document CHEMBL1152649, “Synthesis, cytotoxicity and human telomerase inhibition activities of a series of 1,2-heteroannelated anthraquinones and anthra[1,2-d]imidazole-6,11-dione homologues” (2009)
The source made the active and inactive calls. The calls are words filed in the database; no cut-off is given here.

Experiments:
[1] = Cytotoxicity against human H1299 cells at 10 uM after 48 hrs by MTT assay; format: functional; conditions: NCI-H1299, 48 h
Method in brief: (§1)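 H1299 non-small cell lung cancer cells were grown in RPMI 1640 with 10% FBS, penicillin and streptomycin at 37 °C under 5% CO2. About 2 × 10³ cells per well were seeded and left 24 h. Compounds were dissolved fresh in DMSO, diluted into complete medium and applied for 48 h. MTT was then added for 4 h at 37 °C, followed by lysis buffer (20% SDS, 50% DMF) for 16 h, and absorbance was read at 550 nm.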

[2] = Cytotoxicity against human H1299 cells at 100 uM after 48 hrs by MTT assay; format: functional; conditions: NCI-H1299, 48 h; method in brief: as §1
[3] = target: Telomerase reverse transcriptase (Homo sapiens) (UniProt O14746); experiment: Inhibition of telomerase in human H1299 cells up to 100 uM by TRAP assay; format: cell-based
Sequence of Telomerase reverse transcriptase (Homo sapiens) (O14746 whole entry): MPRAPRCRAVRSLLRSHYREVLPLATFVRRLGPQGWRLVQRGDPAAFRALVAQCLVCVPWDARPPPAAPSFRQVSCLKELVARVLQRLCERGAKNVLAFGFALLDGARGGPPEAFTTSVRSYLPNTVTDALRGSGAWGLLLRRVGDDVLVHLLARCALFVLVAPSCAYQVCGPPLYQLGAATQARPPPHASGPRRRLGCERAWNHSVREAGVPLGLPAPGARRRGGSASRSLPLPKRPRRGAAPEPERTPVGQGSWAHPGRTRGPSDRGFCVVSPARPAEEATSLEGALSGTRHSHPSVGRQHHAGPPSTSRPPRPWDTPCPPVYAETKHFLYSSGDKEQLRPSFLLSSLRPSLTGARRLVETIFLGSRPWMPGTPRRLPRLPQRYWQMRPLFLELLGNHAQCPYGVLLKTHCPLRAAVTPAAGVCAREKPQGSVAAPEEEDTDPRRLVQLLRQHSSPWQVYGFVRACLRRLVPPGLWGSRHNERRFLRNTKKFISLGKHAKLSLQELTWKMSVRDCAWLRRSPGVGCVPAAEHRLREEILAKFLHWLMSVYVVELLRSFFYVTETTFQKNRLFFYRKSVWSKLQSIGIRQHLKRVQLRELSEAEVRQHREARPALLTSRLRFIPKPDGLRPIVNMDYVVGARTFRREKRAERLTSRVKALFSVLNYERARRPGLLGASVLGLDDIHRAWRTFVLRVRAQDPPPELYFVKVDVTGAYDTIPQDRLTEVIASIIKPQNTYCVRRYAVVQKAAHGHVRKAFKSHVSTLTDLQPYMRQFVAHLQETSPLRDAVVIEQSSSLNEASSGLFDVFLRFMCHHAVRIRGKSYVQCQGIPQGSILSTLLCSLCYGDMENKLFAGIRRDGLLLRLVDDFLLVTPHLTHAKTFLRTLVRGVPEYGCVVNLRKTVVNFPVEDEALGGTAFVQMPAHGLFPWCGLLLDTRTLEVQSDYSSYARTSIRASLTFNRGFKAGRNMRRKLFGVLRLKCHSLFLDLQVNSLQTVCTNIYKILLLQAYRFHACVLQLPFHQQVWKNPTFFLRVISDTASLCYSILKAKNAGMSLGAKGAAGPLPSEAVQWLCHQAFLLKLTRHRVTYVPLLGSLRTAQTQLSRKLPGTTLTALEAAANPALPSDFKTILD
Method in brief: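 PCR-based telomeric repeat amplification protocol (TRAP). The telomerase source was total lysate of H1299 lung cancer cells, with protein measured against BSA standards. Controls were extract without inhibitor and RNase A-treated extract.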

[4] = tested on: EKVX; experiment: Antiproliferative activity against human EKVX cells assessed as cell growth at 10 uM; format: functional; conditions: read-out: Activity
Method in brief: (§2)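 NCI 60 cell line panel, single-dose screen (10^-5 M) run by the developmental therapeutics program protocol. Results are given as growth percent of treated cells relative to untreated control cells for each line.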

[5] = tested on: SW-620; experiment: Antiproliferative activity against human SW620 cells assessed as cell growth at 10 uM; format: functional; conditions: read-out: Activity
Method in brief: (§3)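 NCI 60 cell line panel, single dose (10^-5 M), run per the Developmental Therapeutics Program protocol (one dose mean graph). Each result is the growth percentage of treated cells relative to untreated control cells.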

[6] = tested on: MCF7; experiment: Antiproliferative activity against human MCF7 cells assessed as cell growth at 10 uM; format: functional; conditions: read-out: Activity; method in brief: as §2
[7] = tested on: MDA-MB-231; experiment: Antiproliferative activity against human MDA-MB-231 cells assessed as cell growth at 10 uM; format: functional; conditions: read-out: Activity; method in brief: as §2
[8] = tested on: MDA-MB-435; experiment: Antiproliferative activity against human MDA-MB-435 cells assessed as cell growth at 10 uM; format: functional; conditions: read-out: Activity; method in brief: as §2
[9] = tested on: NCI/ADR-RES; experiment: Antiproliferative activity against human NCI/ADR-RES cells assessed as cell growth at 10 uM; format: functional; conditions: read-out: Activity; method in brief: as §2
[10] = tested on: T47D; experiment: Antiproliferative activity against human T47D cells assessed as cell growth at 10 uM; format: functional; conditions: read-out: Activity; method in brief: as §3
[11] = tested on: OVCAR-5; experiment: Antiproliferative activity against human OVCAR5 cells assessed as cell growth at 10 uM; format: functional; conditions: read-out: Activity; method in brief: as §2
[12] = tested on: OVCAR-8; experiment: Antiproliferative activity against human OVCAR8 cells assessed as cell growth at 10 uM; format: functional; conditions: read-out: Activity; method in brief: as §2
[13] = tested on: SK-OV-3; experiment: Antiproliferative activity against human SKOV3 cells assessed as cell growth at 10 uM; format: functional; conditions: read-out: Activity; method in brief: as §2
[14] = tested on: HL-60(TB); experiment: Antiproliferative activity against human HL-60(TB) cells assessed as cell growth at 10 uM; format: functional; conditions: read-out: Activity
Method in brief: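 NCI Developmental Therapeutics Program 60-cell-line one-dose screen at 10^-5 M. Readout is growth percentage of treated cells relative to untreated control cells.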

[15] = tested on: K562; experiment: Antiproliferative activity against human K562 cells assessed as cell growth at 10 uM; format: functional; conditions: read-out: Activity; method in brief: as §2
[16] = tested on: MOLT-4; experiment: Antiproliferative activity against human MOLT4 cells assessed as cell growth at 10 uM; format: functional; conditions: read-out: Activity; method in brief: as §2
[17] = Antiproliferative activity against human RPMI8266 cells assessed as cell growth at 10 uM; format: functional; conditions: read-out: Activity; method in brief: as §2
[18] = tested on: SR; experiment: Antiproliferative activity against human SR cells assessed as cell growth at 10 uM; format: functional; conditions: read-out: Activity; method in brief: as §3
[19] = tested on: ACHN; experiment: Antiproliferative activity against human ACHN cells assessed as cell growth at 10 uM; format: functional; conditions: read-out: Activity; method in brief: as §2
[20] = tested on: CAKI-1; experiment: Antiproliferative activity against human Caki1 cells assessed as cell growth at 10 uM; format: functional; conditions: read-out: Activity; method in brief: as §2
[21] = tested on: SN12C; experiment: Antiproliferative activity against human SN12C cells assessed as cell growth at 10 uM; format: functional; conditions: read-out: Activity; method in brief: as §2
[22] = tested on: UO-31; experiment: Antiproliferative activity against human UO31 cells assessed as cell growth at 10 uM; format: functional; conditions: read-out: Activity; method in brief: as §3
[23] = tested on: LOX IMVI; experiment: Antiproliferative activity against human LOXIMVI cells assessed as cell growth at 10 uM; format: functional; conditions: read-out: Activity; method in brief: as §2
[24] = tested on: SK-MEL-2; experiment: Antiproliferative activity against human SK-MEL-2 cells assessed as cell growth at 10 uM; format: functional; conditions: read-out: Activity; method in brief: as §2
[25] = tested on: SK-MEL-5; experiment: Antiproliferative activity against human SK-MEL-5 cells assessed as cell growth at 10 uM; format: functional; conditions: read-out: Activity; method in brief: as §2
[26] = tested on: UACC-257; experiment: Antiproliferative activity against human UACC257 cells assessed as cell growth at 10 uM; format: functional; conditions: read-out: Activity; method in brief: as §3
[27] = tested on: UACC-62; experiment: Antiproliferative activity against human UACC62 cells assessed as cell growth at 10 uM; format: functional; conditions: read-out: Activity; method in brief: as §3
[28] = tested on: DU-145; experiment: Antiproliferative activity against human DU145 cells assessed as cell growth at 10 uM; format: functional; conditions: read-out: Activity; method in brief: as §2
[29] = tested on: SF-268; experiment: Antiproliferative activity against human SF268 cells assessed as cell growth at 10 uM; format: functional; conditions: read-out: Activity; method in brief: as §2
[30] = tested on: SF-295; experiment: Antiproliferative activity against human SF295 cells assessed as cell growth at 10 uM; format: functional; conditions: read-out: Activity; method in brief: as §2
[31] = tested on: SF-539; experiment: Antiproliferative activity against human SF539 cells assessed as cell growth at 10 uM; format: functional; conditions: read-out: Activity; method in brief: as §2
[32] = tested on: SNB-75; experiment: Antiproliferative activity against human SNB75 cells assessed as cell growth at 10 uM; format: functional; conditions: read-out: Activity; method in brief: as §3
[33] = tested on: U-251; experiment: Antiproliferative activity against human U251 cells assessed as cell growth at 10 uM; format: functional; conditions: read-out: Activity; method in brief: as §3
[34] = tested on: HOP-92; experiment: Antiproliferative activity against human HOP92 cells assessed as cell growth at 10 uM; format: functional; conditions: read-out: Activity; method in brief: as §2
[35] = tested on: NCI-H226; experiment: Antiproliferative activity against human NCI-H226 cells assessed as cell growth at 10 uM; format: functional; conditions: read-out: Activity; method in brief: as §2
[36] = tested on: NCI-H23; experiment: Antiproliferative activity against human NCI-H23 cells assessed as cell growth at 10 uM; format: functional; conditions: read-out: Activity; method in brief: as §2
[37] = tested on: NCI-H322M; experiment: Antiproliferative activity against human NCI-H322M cells assessed as cell growth at 10 uM; format: functional; conditions: read-out: Activity; method in brief: as §2
[38] = tested on: NCI-H460; experiment: Antiproliferative activity against human NCI-H460 cells assessed as cell growth at 10 uM; format: functional; conditions: read-out: Activity; method in brief: as §2
[39] = tested on: NCI-H522; experiment: Antiproliferative activity against human NCI-H522 cells assessed as cell growth at 10 uM; format: functional; conditions: read-out: Activity; method in brief: as §2
[40] = tested on: COLO 205; experiment: Antiproliferative activity against human COLO205 cells assessed as cell growth at 10 uM; format: functional; conditions: read-out: Activity; method in brief: as §2
[41] = tested on: HCC 2998; experiment: Antiproliferative activity against human HCC2998 cells assessed as cell growth at 10 uM; format: functional; conditions: read-out: Activity; method in brief: as §2
[42] = tested on: HCT-116; experiment: Antiproliferative activity against human HCT116 cells assessed as cell growth at 10 uM; format: functional; conditions: read-out: Activity; method in brief: as §2
[43] = tested on: HT-29; experiment: Antiproliferative activity against human HT-29 cells assessed as cell growth at 10 uM; format: functional; conditions: read-out: Activity; method in brief: as §2
[44] = target: Telomerase reverse transcriptase (Homo sapiens) (UniProt O14746); experiment: Inhibition of TERT in human H1299 cells assessed as residual transcriptional activity at 1 uM after 24 hrs by SEAP reporter gene assay; values are per cent of control
[45] = target: Telomerase reverse transcriptase (Homo sapiens) (UniProt O14746); experiment: Inhibition of TERT in human H1299 cells assessed as residual transcriptional activity at 10 uM after 24 hrs by SEAP reporter gene assay; values are per cent of control

Structure (SMILES): O=C1c2ccccc2C(=O)c2c1ccc1nc(-c3ccc4c(c3)OCO4)[nH]c21
- viability at 10 µM [1]: 67%
- viability at 100 µM [2]: 40%
- inhibition [3]: inactive
- growth at 10 µM [4]: 94.2%
- growth at 10 µM [5]: 91.9%
- growth at 10 µM [6]: 46.5%
- growth at 10 µM [7]: 107%
- growth at 10 µM [8]: 110%
- growth at 10 µM [9]: 105%
- growth at 10 µM [10]: 107%
- growth at 10 µM [11]: 111%
- growth at 10 µM [12]: 96.5%
- growth at 10 µM [13]: 139%
- growth at 10 µM [14]: 127%
- growth at 10 µM [15]: 80.6%
- growth at 10 µM [16]: 105%
- growth at 10 µM [17]: 96.2%
- growth at 10 µM [18]: 91.7%
- growth at 10 µM [19]: 104%
- growth at 10 µM [20]: 114%
- growth at 10 µM [21]: 101%
- growth at 10 µM [22]: 73.4%
- growth at 10 µM [23]: 99.6%
- growth at 10 µM [24]: 41.5%
- growth at 10 µM [25]: 98.7%
- growth at 10 µM [26]: 117%
- growth at 10 µM [27]: 98.1%
- growth at 10 µM [28]: 107%
- growth at 10 µM [29]: 100%
- growth at 10 µM [30]: 115%
- growth at 10 µM [31]: 108%
- growth at 10 µM [32]: 102%
- growth at 10 µM [33]: 111%
- growth at 10 µM [34]: 65.3%
- growth at 10 µM [35]: 97%
- growth at 10 µM [36]: 94.3%
- growth at 10 µM [37]: 150%
- growth at 10 µM [38]: 109%
- growth at 10 µM [39]: 83.3%
- growth at 10 µM [40]: 126%
- growth at 10 µM [41]: 85.7%
- growth at 10 µM [42]: 116%
- growth at 10 µM [43]: 95.8%
- residual activity [44]: 61%
- residual activity [45]: 61%

Structure (SMILES): N#Cc1ccc(-c2nc3ccc4c(c3[nH]2)C(=O)c2ccccc2C4=O)cc1
- viability at 10 µM [1]: 77%
- viability at 100 µM [2]: 19%
- inhibition [3]: inactive
- growth at 10 µM [4]: 99.8%
- growth at 10 µM [5]: 89.4%
- growth at 10 µM [6]: 62.7%
- growth at 10 µM [7]: 87.1%
- growth at 10 µM [8]: 113%
- growth at 10 µM [9]: 102%
- growth at 10 µM [10]: 85.1%
- growth at 10 µM [11]: 98.1%
- growth at 10 µM [12]: 98.9%
- growth at 10 µM [13]: 104%
- growth at 10 µM [14]: 145%
- growth at 10 µM [15]: 54.9%
- growth at 10 µM [16]: 87.1%
- growth at 10 µM [17]: 114%
- growth at 10 µM [18]: 84.1%
- growth at 10 µM [19]: 111%
- growth at 10 µM [20]: 110%
- growth at 10 µM [21]: 105%
- growth at 10 µM [22]: 80.4%
- growth at 10 µM [23]: 101%
- growth at 10 µM [24]: 22.5%
- growth at 10 µM [25]: 103%
- growth at 10 µM [26]: 105%
- growth at 10 µM [27]: 104%
- growth at 10 µM [28]: 97.7%
- growth at 10 µM [29]: 99.2%
- growth at 10 µM [30]: 120%
- growth at 10 µM [31]: 104%
- growth at 10 µM [32]: 63.2%
- growth at 10 µM [33]: 112%
- growth at 10 µM [34]: 56.2%
- growth at 10 µM [35]: 103%
- growth at 10 µM [36]: 90.9%
- growth at 10 µM [37]: 127%
- growth at 10 µM [38]: 105%
- growth at 10 µM [39]: 141%
- growth at 10 µM [40]: 113%
- growth at 10 µM [41]: 74.7%
- growth at 10 µM [42]: 79.8%
- growth at 10 µM [43]: 86.4%
- residual activity [44]: 91%
- residual activity [45]: 83%
